Rows were chosen to be rich in hits. Some 4.9% of all compounds tested hit in one or more screens of this group.
APP 5'UTR act – activates APP 5'UTR luciferase reporter; SH-SY5Y APP 5'UTR luciferase reporter, luminescence; zero percent = DMSO vehicle wells; 190,000 compounds, 1% hits; activation, % at 2 µM;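 active means activation above a set limit, based on mean plus 3 SD of controls, cut at about 140% in these data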
STAT3 inh-1 – inhibitors of IL-6 induced STAT3 signaling. AID 862. 190,000 compounds, 0.89% hits. inhibition, % at 5.5 µM. U3A cells, IL-6 STAT3-luciferase reporter, luminescence; host cell line lacks STAT1;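 active means inhibition above the mean inhibition across all screened compounds plus 3 SD, cut at about 44% in these data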;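 further: 0% = DMSO only wells and 100% = 100 µM nifuroxazide control wells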
NF-kB neuron act – compounds increasing NF-kB expression in human neuronal cells; 190,000 compounds, 1.6% hits; NF-kB reporter expression; hits give high values; AID 1239; fold change at 12.5 µM; in the data active means fold change above about 3.3
STAT3 act – activators of IL-6 induced STAT3 signaling; U3A cells, IL-6 STAT3-luciferase reporter, luminescence; 100% = signal with IL-6 EC80 alone; activation (% of control), % at 5.6 µM; 190,000 compounds, 0.91% hits;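 active means activation above the screen-wide mean of compound activation plus 3 SD, cut at about 130% in these data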;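 further: 0% = background luminescence of wells with medium and substrate only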
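Material: human STAT1-deficient U3A cells with stable STAT3-luciferase reporter / Probe or stimulus: IL-6 stimulus at 33 ng/mL final / Schedule: 1 h compound pre-exposure, 6 h IL-6 stimulation, 37 °C / Technique: luminescence / Read-out basis: percent of IL-6-only median luminescence / Control set: IL-6-only high control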
STAT1 activator – increases IFN-gamma driven STAT1 reporter signal | AID 932 | NIH 3T3 STAT1-luciferase reporter, luminescence; 100% = IFN-gamma alone, no compound | activation (% of control), % at 5.5 µM | 200,000 compounds, 2.6% hits;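 active means activation above the screen-wide mean activation plus 3 SD, cut at about 130% in these data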;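 further: raw ratio to IFN-gamma control signal so 100% means no change and 0% no light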
STAT1 inh – inhibitors of IFN-gamma induced STAT1 signaling. AID 920. NIH 3T3 STAT1-luciferase reporter, luminescence. 200,000 compounds, 0.35% hits. inhibition, % at 5.5 µM;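 active means inhibition above a set limit, the mean inhibition across all tested compounds plus 3 SD, cut at about 34% in these data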;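 further: 0% = IFN-gamma with DMSO and 100% = IFN-gamma with 300 µM nifuroxazide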
STAT3 inh-2 – STAT3 inhibition, confirmation assay; shares compounds with STAT3 inh-1; U3A cells, IL-6 STAT3 luciferase reporter, luminescence; cell line lacks STAT1; inhibition, % at 5.7 µM; 1,200 compounds, 45% hits;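 active means inhibition above the hit cutoff computed for the primary STAT3 screen, cut at about 44% in these data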;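 further: 0% = IL-6 plus DMSO and 100% = IL-6 plus nifuroxazide control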
NFkB inh 2 – inhibits NF-kappaB, counter-screen to STAT3 inhibitors; shares compounds with STAT3 inh-1; HEK293T NF-kB luciferase reporter, TNF-alpha induced; 1,200 compounds, 36% hits; inhibition, % at 5.7 µM;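 active means inhibition above the mean of solvent-only control wells plus 3 SD, cutoff set per campaign, cut at about 13% in these data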;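 further: 0% = TNF-alpha with DMSO and 100% = TNF-alpha with MG high control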
STAT1 inh STAT3c – STAT1 inhibition in STAT3 inhibitor counter-screen; shares compounds with STAT3 inh-1; NIH 3T3 STAT1-luciferase reporter, IFN-gamma induced, luminescence; inhibition, % at 5.7 µM; 1,200 compounds, 27% hits; AID 1317;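 active means inhibition above the mean plus 3 SD of solvent-only control wells, limit set per screening run, cut at about 16% in these data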;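 further: 0% = DMSO with IFN-gamma and 100% = nifuroxazide control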
The depositor's hits bear a star.

`COc1cc(C)c(Br)cc1S(=O)(=O)NCc1ccncc1` gave APP 5'UTR act 8.7, STAT3 inh-1 61.0*, NF-kB neuron act 0.84, STAT3 act 50.7, STAT1 activator 76.0, STAT1 inh 26.2, STAT3 inh-2 58.1*, NFkB inh 2 20.0* and STAT1 inh STAT3c 18.3*.
COc1cc2c(C(=O)N3CCOCC3)c(CSc3ccccc3)n(C)c2cc1Br was read as APP 5'UTR act 8.4, STAT3 inh-1 10.9, NF-kB neuron act 0.86, STAT3 act 100.7, STAT1 activator 89.0 and STAT1 inh 11.3.
For O=C(Nc1ccc(NC(=O)c2cc3ccccc3o2)cc1)c1ccc2c(c1)OCCO2 the results were APP 5'UTR act -66.7, STAT3 inh-1 46.7*, NF-kB neuron act 1.12, STAT3 act 63.5, STAT1 activator 78.5, STAT1 inh 24.3, STAT3 inh-2 50.6*, NFkB inh 2 53.9* and STAT1 inh STAT3c 23.3*.
For COc1cc(N/N=C/c2ccc(N(C)C)cc2)ncn1 the results were APP 5'UTR act 135.3*, STAT3 inh-1 61.2*, NF-kB neuron act 4.13*, STAT3 act 50.3, STAT1 activator 68.5, STAT1 inh 33.5, STAT3 inh-2 8.5, NFkB inh 2 -0.3 and STAT1 inh STAT3c -103.2.
For COc1ccc(-c2cc(C(F)(F)F)n3ncc(C(=O)N4CCCCC4c4cccnc4)c3n2)cc1 (stereo not drawn) the results were APP 5'UTR act -8.2, STAT3 inh-1 0.7, NF-kB neuron act 1.03, STAT3 act 103.7, STAT1 activator 96.7 and STAT1 inh 5.2.
For Nc1cc(-c2ccccc2)nn1Cc1ccc(Cl)cc1 the results were APP 5'UTR act 1.2, STAT3 inh-1 49.3*, NF-kB neuron act 1.34, STAT3 act 63.7, STAT1 activator 103.0, STAT1 inh -3.4, STAT3 inh-2 45.3*, NFkB inh 2 0.4 and STAT1 inh STAT3c -14.7.
`CCOc1ccc(OCc2ccc(C(=O)N3CCCC3)o2)cc1` gave APP 5'UTR act 19.5, STAT3 inh-1 -3.4, NF-kB neuron act 1.1, STAT3 act 104.4, STAT1 activator 93.4 and STAT1 inh 7.1.
`O=C(Nc1ccc2c(c1)OCO2)C1CCCN1C(=O)OCc1ccccc1` (stereo not drawn) gave APP 5'UTR act -14.8, STAT3 inh-1 -0.1, NF-kB neuron act 1.33, STAT3 act 105.7, STAT1 activator 105.6 and STAT1 inh -5.4.
`NC(=O)c1ccccc1N/C=C/C(=O)c1ccc(Cl)cc1` gave APP 5'UTR act 148.1*, STAT3 inh-1 59.7*, NF-kB neuron act 6.94*, STAT3 act 49.9, STAT1 activator 91.4, STAT1 inh 9.4, STAT3 inh-2 27.3, NFkB inh 2 -2.5 and STAT1 inh STAT3c -83.9.
Screening NS(=O)(=O)c1cccc(NC(=O)CN2CCN(Cc3ccc4c(c3)OCO4)CC2)c1 returned APP 5'UTR act -1.6, STAT3 inh-1 -6.9, NF-kB neuron act 1.28, STAT3 act 105.8, STAT1 activator 103.5 and STAT1 inh -3.9.
For O=C(Cc1ccccc1)c1c[nH]c(C(=O)NCCCN2CCOCC2)c1 the results were APP 5'UTR act 16.9, STAT3 inh-1 15.0, NF-kB neuron act 1.02, STAT3 act 89.5, STAT1 activator 93.0 and STAT1 inh 5.2.
Screening CNc1ccccc1C(C)(C)c1cc(-c2ccc(F)cc2)no1 returned APP 5'UTR act 12.9, STAT3 inh-1 45.9*, NF-kB neuron act 0.91, STAT3 act 61.8, STAT1 activator 101.6, STAT1 inh -1.8, STAT3 inh-2 50.7*, NFkB inh 2 11.3 and STAT1 inh STAT3c 2.2.
Screening CC(=O)Nc1ccc(SCC(=O)c2cc(C)n(-c3ccccc3F)c2C)cc1 returned APP 5'UTR act 78.1, STAT3 inh-1 53.6*, NF-kB neuron act 0.51, STAT3 act 54.6, STAT1 activator 145.1*, STAT1 inh -50.7, STAT3 inh-2 22.4, NFkB inh 2 -40.0 and STAT1 inh STAT3c -114.7.
For COC(=O)c1c(NC(=O)Nc2ccc(Cl)cc2)sc(C)c1C the results were STAT3 inh-1 -33.5, NF-kB neuron act 1.09, STAT3 act 128.1, STAT1 activator 101.4 and STAT1 inh 0.7.
Cc1nc2ccc(NC(=O)c3cccs3)cc2c(=O)n1Cc1ccc(Cl)cc1 was read as APP 5'UTR act -18.7, STAT3 inh-1 50.9*, NF-kB neuron act 0.51, STAT3 act 59.6, STAT1 activator 96.9, STAT1 inh 1.7, STAT3 inh-2 43.1, NFkB inh 2 6.0 and STAT1 inh STAT3c -6.5.
CS(=O)(=O)N1CCc2cc(S(=O)(=O)Nc3ccc4c(c3)OCCO4)ccc21 was read as APP 5'UTR act 9.9, STAT3 inh-1 46.0*, NF-kB neuron act 0.71, STAT3 act 63.9, STAT1 activator 74.9, STAT1 inh 27.2, STAT3 inh-2 36.3, NFkB inh 2 1.8 and STAT1 inh STAT3c 20.8*.
`CCOc1ccc(OCc2cccc(C(=O)N3CCCC3)c2)cc1` gave APP 5'UTR act 117.1, STAT3 inh-1 53.0*, NF-kB neuron act 2.26, STAT3 act 57.1, STAT1 activator 68.2, STAT1 inh 41.8*, STAT3 inh-2 17.1, NFkB inh 2 17.2* and STAT1 inh STAT3c 5.0.
Screening Cc1ccsc1C(=O)Nc1ccc2c(c1)OCCO2 returned APP 5'UTR act 126.9, STAT3 inh-1 55.2*, NF-kB neuron act 6.24*, STAT3 act 53.5, STAT1 activator 124.8, STAT1 inh -27.5, STAT3 inh-2 13.5, NFkB inh 2 -17.1 and STAT1 inh STAT3c -77.2.
`O=C(O)/C=C/c1cccc(OCc2ccccc2)c1` gave APP 5'UTR act 6.7, STAT3 inh-1 -2.5, NF-kB neuron act 1.4, STAT3 act 103.9, STAT1 activator 108.8 and STAT1 inh -10.1.
For O=C(/C=C/c1cccc(Br)c1)NCc1ccncc1 the results were APP 5'UTR act 0.3, STAT3 inh-1 15.9, NF-kB neuron act 1.11, STAT3 act 93.0, STAT1 activator 102.4 and STAT1 inh -4.7.
Cc1ccc(NC(=O)c2ccc3c(c2)OCCO3)cc1 was read as APP 5'UTR act 145.1*, STAT3 inh-1 76.9*, NF-kB neuron act 4.07*, STAT3 act 35.1, STAT1 activator 93.7, STAT1 inh 7.0, STAT3 inh-2 42.1, NFkB inh 2 2.5 and STAT1 inh STAT3c -83.8.

High-throughput results as filed in PubChem.
